Screening data from PubChem.
NS3 helicase inh: inhibitors of Hepatitis C virus NS3 helicase. NS3 helicase DNA unwinding, Cy5 molecular beacon fluorescence. inhibition, % at 10.9 µM. hit rate 0.56% among 290,000. AID 1800;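 active = inhibition above the mean of all tested compounds plus 3 SD, set per campaign, cut at about 35% in these data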
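System: NS3 helicase fragment of HCV / Schedule: 1 h at 25 °C / Control set: DMSO alone as 0% and 110 µM thioflavine S as 100% / Reagent: Cy5/quencher beacon DNA duplex and ATP to start / Technique: Cy5 fluorescence / Replication: singlicate / Evaluation: % inhibition of end-to-start signal ratio versus controls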
CHOP inh: inhibitors of CHOP induction in ER stress response; CHO-K1 CHOP-promoter luciferase, tunicamycin-induced, 15-18 h; inhibition, % at 10 µM; AID 2732; hit rate 3.8% among 220,000;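 active = compounds that reduced the stress-induced luciferase reporter signal by more than about 70% of percent inhibition, limit read from the data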
p97 inhibitor: blocks human p97 ATPase activity. P55072. hit rate 0.42% among 220,000. recombinant p97 ATPase, Kinase-Glo ATP luminescence, 3 h. AID 1481. inhibition, % at 8 µM; in the data active = inhibition above about 15%
Target sequence (P55072 whole entry, looked up): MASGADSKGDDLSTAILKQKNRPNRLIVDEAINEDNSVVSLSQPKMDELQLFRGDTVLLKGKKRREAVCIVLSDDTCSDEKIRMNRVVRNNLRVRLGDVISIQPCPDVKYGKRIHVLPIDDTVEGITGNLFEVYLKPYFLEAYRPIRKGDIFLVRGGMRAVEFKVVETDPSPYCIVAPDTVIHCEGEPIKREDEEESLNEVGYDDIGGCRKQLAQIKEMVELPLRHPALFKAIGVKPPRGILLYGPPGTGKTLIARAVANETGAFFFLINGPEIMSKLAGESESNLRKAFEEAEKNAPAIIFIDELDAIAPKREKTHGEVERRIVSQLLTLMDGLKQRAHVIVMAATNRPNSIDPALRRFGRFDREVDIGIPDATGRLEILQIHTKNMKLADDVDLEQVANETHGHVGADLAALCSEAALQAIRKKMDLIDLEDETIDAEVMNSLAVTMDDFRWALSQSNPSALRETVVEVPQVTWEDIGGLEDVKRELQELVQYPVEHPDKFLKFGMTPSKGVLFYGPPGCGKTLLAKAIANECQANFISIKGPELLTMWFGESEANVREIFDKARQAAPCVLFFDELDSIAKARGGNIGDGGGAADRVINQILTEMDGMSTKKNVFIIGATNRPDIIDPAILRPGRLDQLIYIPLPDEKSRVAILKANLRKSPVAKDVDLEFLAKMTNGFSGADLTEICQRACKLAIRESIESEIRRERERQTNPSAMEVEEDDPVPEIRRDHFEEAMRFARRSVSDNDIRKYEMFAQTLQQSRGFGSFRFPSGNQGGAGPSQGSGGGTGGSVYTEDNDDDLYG
UPR XBP1 act: adaptive UPR (XBP1) activation. AID 463104. activation, % at 20 µM. hit rate 0.33% among 330,000. CHO-XBP1 luciferase reporter, IRE1-XBP1 UPR activation, luminescence; percent of tunicamycin response, DMSO as zero;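 active = versus positive control, 20 µM dose yields 30% or more activation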
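Material: CHO-XBP1 cells stably carrying IRE1-XBP1-driven luciferase reporter | Medium: F12 with 10% serum | Compound dosing: 20 µM single concentration, DMSO 1% | Incubation: Overnight seeding at 37 °C, 6 h compound treatment at 37 °C | Detection: Steady-Glo luminescence read | Read-out basis: % activation of reporter signal versus tunicamycin and DMSO controls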
M18AAP inhibitor: blocks P. falciparum M18 aspartyl aminopeptidase; hit rate 1.2% among 290,000; inhibition, % at 7.35 µM; AID 1822; recombinant PfM18AAP, H-Glu-NHMec fluorogenic cleavage;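 active = inhibition above the campaign mean inhibition over all tested compounds plus 3 SD, cut at about 28% in these data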
UPR CHOP act: activators of apoptotic arm of unfolded protein response (CHOP); CHO-CHOP luciferase reporter, UPR activation, luminescence; percent of tunicamycin response over DMSO baseline; activation, % at 10 µM; hit rate 0.34% among 330,000;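 active = at 10 µM dose, activation of 40% or more, normalized to positive control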
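assay system = CHO CHOP reporter cells | amount = 500 CHO-CHOP cells per well | buffer or medium = F12 with 10% FBS | incubation = 16-18 h cell attachment, then 6 h compound exposure, 37 °C | detection = luminescence read with Steady-Glo | read-out = percent activation relative to tunicamycin control | controls = tunicamycin high control, DMSO low control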
CHOP inh conf: confirmation of CHOP induction inhibitors; inhibition, % at 10 µM; CHO-CHOP promoter luciferase reporter, tunicamycin-induced, luminescence; AID 504437; hit rate 45% among 2,100; shares compounds with CHOP inh;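 active = mean of three repeat readings of reporter signal inhibition above a set limit, cut at about 70% in these data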
UPR CHOP confirm: confirmation of apoptotic unfolded protein response (CHOP) activators. shares compounds with UPR CHOP act. CHO-CHOP cells, CHOP-luciferase reporter luminescence; percent of tunicamycin response, DMSO as zero. activation, % at 10 µM. hit rate 64% among 1,000; in the data active = activation above about 33%
XBP1 UPR conf: adaptive UPR (XBP1) activation, confirmed; AID 485299; hit rate 63% among 1,000; CHO-XBP1 IRE1-XBP1 luciferase reporter, luminescence; shares compounds with UPR XBP1 act; activation, % at 20 µM;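 active = reporter signal at least 30% of the positive control's activation in two or more of four replicate wells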
Numbers stand for hits; . = inactive; / = not tested or not shown. Most compounds without a hit are left out; they make up all but 4.5% or so of the library.

SMILES | NS3 helicase inh | CHOP inh | p97 inhibitor | UPR XBP1 act | M18AAP inhibitor | UPR CHOP act | CHOP inh conf | UPR CHOP confirm | XBP1 UPR conf
Cc1cc(NC(=O)CCS(=O)(=O)c2nc(-c3ccccc3)cc(C(F)(F)F)n2)no1 | / | / | / | . | / | 137.6 | . | 465.8 | /
N#C/C(=C/c1ccc(N2CCCCCC2)o1)c1ccc(Cl)cc1 | . | 103.3 | . | . | . | 91.5 | . | . | /
CCOC(=O)c1c(NC(=O)Cc2cccs2)sc(C(=O)NC2CCCCC2)c1C | . | 105.9 | . | 54.6 | . | . | 74.4 | / | 43.3
Cc1ccccc1OCc1n(CC(=O)OC2CC(C)CCC2C(C)C)c2ccccc2[n+]1C (centres undefined) | . | 107.6 | . | 45.1 | . | . | 137.2 | / | .
Cc1cc2nc3s/c(=C/c4ccc(-c5ccccc5C(=O)O)o4)c(=O)n3c2cc1C | . | / | / | . | . | . | / | / | /
CC(C)c1ccc(-c2cc(C(=O)N3N=C(C(F)F)CC3(O)C(F)F)c3ccccc3n2)cc1 (centres undefined) | . | 99.5 | . | 39.1 | . | . | 105.1 | / | .
CCc1ccc(NC(=O)C(CC)Sc2nc3cc4c(cc3c(=O)n2Cc2ccco2)OCO4)cc1 (centres undefined) | . | 96.3 | . | 105.5 | . | 96.3 | . | 87.7 | 127.4
CCOC(=O)c1cnc(-n2nc(C)cc2C)nc1NC1CCCCC1 | . | 106.4 | . | 39.6 | . | 99.4 | 116.8 | 34.2 | .
CC1CCCN(C(=O)c2cc(S(=O)(=O)N3CCCCC3)c[nH]2)C1 (centres undefined) | . | / | / | . | . | . | / | / | /
CC1Cc2ccccc2N1CC(=O)NC(=O)NCc1ccccc1 (centres undefined) | . | . | . | . | . | . | / | / | /
Cc1ccc(S(=O)(=O)N2CC=C(C(=O)NC3CC3)CC2)cc1 | . | . | . | . | . | . | / | / | /
CN(C)c1cccc(C(=O)OCC(=O)NC(=O)NCc2ccccc2)c1 | / | / | / | . | / | . | / | / | /
O=C(/C=C/c1ccoc1)c1ccccc1O | . | . | . | . | . | . | / | / | /
CCCCSc1nc2c(cc1C#N)CCC2 | . | . | . | . | . | . | / | / | /
Cc1cc(N2CCN(C)CC2)ccc1NC(=O)c1cccc(S(=O)(=O)N2CCc3ccccc3C2)c1 | . | 103.8 | . | 34.1 | . | . | . | / | .
CCc1ccc(-c2nc(CN3CCC(C(=O)NCCN(CC)c4ccccc4)CC3)c(C)o2)cc1 | . | 98.2 | . | 56.6 | . | . | 105.3 | / | 35.2
COc1ccc(N=c2oc3ccc(OC)cc3cc2-c2nc3ccccc3[nH]2)cc1 | . | 101.9 | . | 84.3 | . | 134.7 | 107.0 | 147.0 | 132.6
COc1ccc(-c2csc3ncnc(N4CCN(S(=O)(=O)c5ccc(C(C)=O)cc5)CC4)c23)cc1 | / | / | / | . | / | . | / | / | /
Cc1cc(Nc2cccc([N+](=O)[O-])c2)n2c(nc3ccccc32)c1C#N | . | 103.1 | . | 37.0 | . | . | 86.9 | / | .
O=C(COc1ccccc1[N+](=O)[O-])N/N=C/c1ccc(O)c([N+](=O)[O-])c1 | . | . | . | . | . | . | / | / | /
CC1(C)NC(=O)N(CCCOc2ccc(Br)cc2Cl)C1=O | . | . | . | . | . | . | / | / | /
Cc1cc(C(F)(F)F)nc(CCNC(=O)C2CCC(=O)N(Cc3cccc(F)c3)C2)n1 (centres undefined) | . | / | / | . | . | . | / | / | /
CCC(=O)N1CCc2cc(S(=O)(=O)NC(Cc3ccccc3)C(=O)O)ccc21 (centres undefined) | . | / | / | . | . | . | / | / | /
O=C(/C=C/Sc1ccc(C(F)(F)F)cn1)c1ccccc1 | . | 104.0 | . | . | . | 83.9 | . | 46.7 | /
CSc1cc(-c2ccc(Cl)cc2)n(Cc2ccccc2)c(=O)c1C#N | . | 100.9 | . | 32.2 | . | 44.5 | . | . | .
SMILES | NS3 helicase inh | CHOP inh | p97 inhibitor | UPR XBP1 act | M18AAP inhibitor | UPR CHOP act | CHOP inh conf | UPR CHOP confirm | XBP1 UPR conf
CN(C)C(CNC(=O)c1ccc(-c2ccccc2)cc1)c1ccccc1 (centres undefined) | . | / | / | . | . | . | / | / | /
CCOc1ccccc1C(C(=O)NC1CCCC1)N(C(=O)c1csnn1)C1CC1 (centres undefined) | . | / | / | . | . | . | / | / | /
CCN1CCN(Cc2ccc(NC(=O)c3ccc(C)c(NC(=O)c4c[nH]c5cc(C(F)(F)F)ccc5c4=O)c3)cc2C(F)(F)F)CC1 | / | 104.2 | / | . | / | 68.4 | 114.2 | . | /
Cc1cc(NC(=O)CSc2nc3ccccc3[nH]2)n(-c2ccccc2)n1 | . | . | . | . | . | . | / | / | /
Cc1ccc(Cn2ncc(Cl)c(Cl)c2=O)cc1 | . | 107.2 | . | . | . | 42.3 | . | . | /
CCN1CCN(c2ccc(S(=O)(=O)N3CCCCC3)cc2NC(=O)CC(C)c2ccccc2)CC1 (centres undefined) | / | / | / | . | / | . | / | / | /
COc1ccc(CC(=O)Nc2ccc(S(=O)(=O)N3CCCC3)cc2)c(OC)c1 | / | / | / | . | / | . | / | / | /
CCOc1ccc(NC(=O)[C@H](Cc2ccccc2)NC(=O)C2CCNCC2)cc1 | . | / | / | . | . | . | / | / | /
O=C(Nc1ccc(-c2nc3ncccc3o2)cc1)c1ccc(Br)o1 | . | 103.3 | . | 62.4 | . | . | . | / | .
COc1cc(N(C(=O)Cc2cccs2)C(C(=O)NC2CCCCC2)c2ccc(C)cc2)ccc1-n1cnnn1 (centres undefined) | . | 105.3 | . | 35.1 | . | . | 92.1 | / | 37.5
CCOc1cccc(C(=O)Nc2ccc(N3CCN(S(C)(=O)=O)CC3)cc2)c1 | . | . | . | . | . | . | / | / | /
Cc1cc(N2CCN(c3ccc([N+](=O)[O-])c4cccnc34)CC2)c2ccccc2n1 | . | 104.7 | . | 104.1 | . | 42.1 | . | 52.5 | 62.4
FC(F)(F)c1ccc2c(c1)C1C=CCC1C(c1ccncc1)N2 (centres undefined) | . | . | . | / | . | / | / | / | /
CNc1ccc(Br)cc(C(=O)/C=C/c2ccc(OC)cc2)c1=O | . | . | . | . | . | . | / | / | /
O=C1CCC/C1=C/Nc1ccc(Cl)cc1 | . | . | . | . | . | . | / | / | /
O=C1NN(c2ccccc2)C(=O)/C1=C/c1ccc(Sc2ccc(Cl)cc2)o1 | . | 97.7 | . | . | . | 61.2 | 78.0 | 43.2 | /
Cc1ccc(Sc2ccc(/C=C3/C(=O)NN(c4ccccc4)C3=O)o2)cc1 | . | 98.3 | . | . | . | 43.7 | . | 40.1 | /
Cc1ccc(NN2C(=O)C=C(c3ccccc3)C2=O)cc1 | . | 107.3 | . | . | . | 54.4 | . | 171.6 | /
